Compound activity deposited in PubChem by several laboratories.
B2AR ag: human beta-2 adrenergic receptor agonism by FAP. actives 0.43% (n = 340,000). Am2.2-beta2AR cells, FAP receptor internalization, flow cytometry. AID 504454. P07550. response, % (test concentration not listed);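 active = response above a set limit, near 3 SD of response in nonfluorescent compounds, cut at about 42% in these data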
Target sequence (P07550 whole entry, looked up): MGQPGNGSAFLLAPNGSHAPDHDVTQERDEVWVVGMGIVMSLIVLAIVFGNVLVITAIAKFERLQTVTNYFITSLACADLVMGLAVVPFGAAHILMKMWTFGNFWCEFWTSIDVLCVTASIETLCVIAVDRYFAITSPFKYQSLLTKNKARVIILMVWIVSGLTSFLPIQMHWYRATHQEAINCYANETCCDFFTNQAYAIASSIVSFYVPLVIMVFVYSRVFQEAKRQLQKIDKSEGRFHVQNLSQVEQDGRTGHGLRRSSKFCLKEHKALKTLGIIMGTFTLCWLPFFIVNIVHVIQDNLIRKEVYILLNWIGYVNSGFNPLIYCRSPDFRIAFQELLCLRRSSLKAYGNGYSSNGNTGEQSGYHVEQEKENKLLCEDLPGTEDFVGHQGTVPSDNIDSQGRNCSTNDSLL
T cell HTS: T cell immune modulators affecting CD8 T cell-vesicle binding; response (vesicle binding), % at 7 µM; AID 2052; 2C CD8+ T cell-vesicle binding, flow cytometry; stronger effect = lower value; actives 0.068% (n = 330,000);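 active = response, share of CD8 T cells binding vesicles, and their 90th percentile fluorescence all below set limits, cut at about 80% in these data, passing the limit was not always enough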;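 also: values below 100% mean blocked vesicle binding to the CD8+ T cells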
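material = purified 2C TCR transgenic mouse naive CD8+ T cells | controls = Unloaded micro-vesicles (low), QL9 vesicles with 0.7% DMSO (high) | detection = cytometric PE anti-B7-1 and Alexa647 anti-CD8 signals after 1% paraformaldehyde fixation | incubation = binding step 1.5 h, 37 °C, antibody labelling 20 min, ice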
MPTP block: blocks calcium-induced mitochondrial swelling; isolated mouse mitochondria, Ca2+ swelling absorbance, 30 min; inhibition, % at 10 µM; actives 1.4% (n = 360,000); AID 602449;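 active = inhibition of 50% or more, scaled per plate between neutral and stimulator controls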;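 also: 0% = DMSO wells given calcium and 100% = 1 mM EGTA wells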
V-ATPase pHluor: regulators of yeast V-ATPase proton transport | actives 0.37% (n = 350,000) | AID 504577 | S. cerevisiae, pHLuorin cytosolic pH fluorescence | response, % at 10 µM; in the data active = response mostly above about 7.3%, no sharp cut-off; inactive = mostly below about 5.4%; also: actives read high
rCAG RNA binder: molecules binding r(CAG) RNA repeats | AID 651821 | inhibition, % at 3 µM | r(CAG) RNA repeat, TO-PRO-1 dye displacement fluorescence | actives 1.3% (n = 370,000);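 active = inhibition above the plate cutoff, the mean of all test compounds on that plate plus 3 SD, cut at about 35% in these data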;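 also: 0% = DMSO alone and 100% = 100 µM mitoxantrone as full dye displacement; higher means more dye released from RNA so lower well fluorescence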
Exocytosis inh: blocks lytic granule exocytosis; TALL-104 LAMP-1 surface exposure, flow cytometry; cells stimulated with thapsigargin and PMA; inhibition, % at 10 µM; actives 0.66% (n = 360,000); AID 651702;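 active = inhibition above about 55%, limit read from the data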
Granule exo CP1: lytic granule exocytosis inhibition | shares compounds with Exocytosis inh | TALL-104 cells, LAMP-1 externalization, flow cytometry; stimulated with PMA plus thapsigargin | inhibition, % at 10 µM | actives 11% (n = 1,500); in the data active = inhibition above about 60%;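 also: 0% = stimulated vehicle wells and 100% = unstimulated wells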
Starred values were filed as active, the others as inactive; i = inactive; . = not tested or not shown; ! = not active in a repeat. Shown are actives, neighbours in structure and some others; about 3.8% of the full set was active somewhere.

SMILES	B2AR ag	T cell HTS	MPTP block	V-ATPase pHluor	rCAG RNA binder	Exocytosis inh	Granule exo CP1
CC(=O)c1c(C)oc2c1cc(O)c1ccccc12	7	244	7	2	2	89*	-13
O=C(Nc1ccc(S(=O)(=O)N2CCCC2)cc1)c1ccc(Br)o1	-3	296	-1	-1	1	80*	-2
CCCCC[C@@H](C)N1C[C@@H](COCc2ccccc2)Oc2cc(N3CC[C@@H](N(C)C)C3)ccc2S1(=O)=O	.	.	4	.	3	58*	68*
CCCCC[C@@H](C)N1C[C@H](COCc2ccccc2)Oc2cc(N3CC[C@@H](N(C)C)C3)ccc2S1(=O)=O	.	.	6	.	2	74*	72*
COC(=O)[C@@]12CCCCC3=C1N(CCC3)C(=O)[C@H]2CC(=O)NCc1ccc(C)o1	.	.	.	.	2	.	.
COc1ccc(NC(=O)Nc2cccc(OC)c2)cc1	-31	265	5	0	0	-2	.
CC(=O)Nc1ccc(NC(=O)C(C)Oc2ccc(Cl)cc2Cl)cc1 (configuration not stated)	-5	284	1	0	-3	-7	.
Clc1cccc(Cc2c(-c3ccco3)nc3c4ccccc4ccn23)c1	.	.	-1	.	30	96*	-6
COc1ccc(OC)c(CN(CCN2CCOCC2)C(=O)Nc2cccc(Cl)c2)c1	-1	271	0	6	-2	-2	.
CCOc1ccc(CCNC(=O)CN2C(=O)CCSc3ccccc32)cc1OCC	-11	412	0	3	-10	96*	-4
COc1ccc(C2=C/C(=C\c3ccccc3OC(C)=O)C(=O)O2)cc1	0	130	0	3	7	15	.
Cc1ccc(C(c2nnnn2Cc2cccs2)N2CCN(Cc3ccc4c(c3)OCO4)CC2)cc1 (configuration not stated)	7	155	1	-4	-4	60*	9
CCOC(=O)Cn1cc(CN2CCS(=O)(=O)N(Cc3ccc(C)cc3)C(C(=O)OC)C2)nn1 (configuration not stated)	.	.	.	.	1	.	.
C=CCn1c2ccccc2c2nnc(SCCCn3c(=O)[nH]c4ccccc43)nc21	8	.	0	-4	10	67*	12
CC(=O)C1(C(=O)N2CCOCC2)CC(c2ccccc2C(F)(F)F)=NO1 (configuration not stated)	.	.	.	.	2	.	.
COc1ccccc1N(CC(=O)Nc1ccc(Cc2ccncc2)cc1)S(=O)(=O)c1ccccc1	13	324	1	3	2	66*	-9
CN(Cc1ccccc1)C(=O)c1cccc(NC(=O)Cc2ccc(NC(=O)C3CCCN(S(=O)(=O)c4cccc([N+](=O)[O-])c4)C3)cc2)c1 (configuration not stated)	.	.	.	.	18	.	.
CCOc1ccc(C=Nn2c(-c3ccc(F)cc3)n[nH]c2=S)cc1	.	.	.	.	25	.	.
COc1cccc(CC2(CO)CCCN(Cc3ccc(OC)c(C)c3OC)C2)c1 (configuration not stated)	5	122	1	-2	-8	60*	-10
COc1ccc(CCNC(=S)Nc2ccc(C(C)C)cc2)cc1	4	142	37	-1	-2	-3	.
Cc1nnc(Sc2cc(NCCO)c([N+](=O)[O-])c3nonc23)s1	-13	.	11	-1	3	0	.
COC(=O)[C@]12C[C@H](CC(=O)N3CCN(C(=O)C4CC4)CC3)C(=O)N(CCc3ccc(OC)c(OC)c3)C1=C[C@H](C1CCCC1)O[C@@H]2C	.	.	.	.	3	.	.
CC(C)c1ccc(C(C)NC(=S)NC2CCCCC2)cc1 (configuration not stated)	-3	621	28	0	-6	-3	.
COc1ccc(CCN2CCCC(CN(C)Cc3cc(Cl)c(O)c(OC)c3)C2)cc1 (configuration not stated)	-1	208	2	3	-4	56*	-11
C=CCn1c(CSc2ccccc2[N+](=O)[O-])n[nH]c1=S	12	213	0	2	34	-16	.
COc1ccc(NC(=O)c2c(C)nn(Cc3ccccc3)c2C)cc1S(=O)(=O)N(C)C	12	443	0	0	-6	71*	-4
CN(CC(=O)NCc1ccc(F)cc1)CC(=O)Nc1ccc(Cl)c(C(F)(F)F)c1	2	414	2	2	-3	10	.
CCN1CCN(Cc2ccc(NC(=O)c3cc(NC(=O)C(=O)c4c[nH]c5ccccc45)cc(OC)c3)cc2C(F)(F)F)CC1	18	i	-1	2	15	56*!	86*
O=c1c2cc(F)ccc2sn1-c1ccccc1Cl	.	.	12	-1	1	64*	103*
